For test [1], the target named is Fl-KID-GACKIX complex (GACKIX domain of CBP/p300) (Mus musculus, UniProt P45481). The test can be described thus: Fluorescence polarization inhibition of the Fl-KID-GACKIX complex. The class given is binding. The gist of the method: (§1)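 Test compound added at increasing concentrations to the preformed GACKIX domain complex with either fluorescein-tagged MLL activation-domain peptide or fluorescein-tagged pKID peptide. Displacement was tracked as the change in fluorescence polarization.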
A general note: In fluorescence polarisation assays a small probe gives low polarisation when free and higher when bound to something large.

Test [2] deals with c-Jun-driven gene Cyclin D1. The test can be described thus: Cell-based assay of c-Jun-driven gene Cyclin D1 expression. The conditions noted are these: SI Figure 7.
Test [3] addresses MLL-GACKIX complex (GACKIX domain of CBP/p300) (Mus musculus, UniProt P45481). In kind it is binding. The essentials: as §1
Another test concerns the target T1, VP2-Med15(107-357) (Saccharomyces cerevisiae, UniProt P19659).
T1 sequence (P19659 107-357): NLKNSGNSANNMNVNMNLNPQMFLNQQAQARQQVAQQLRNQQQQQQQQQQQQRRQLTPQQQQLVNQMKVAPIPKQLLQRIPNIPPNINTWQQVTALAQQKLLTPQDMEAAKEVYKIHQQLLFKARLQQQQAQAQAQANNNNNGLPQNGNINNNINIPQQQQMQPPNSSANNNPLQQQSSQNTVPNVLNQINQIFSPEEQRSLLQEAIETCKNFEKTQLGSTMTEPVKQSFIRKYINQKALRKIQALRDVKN
The test can be described thus: Competitive FP binding assay of VP2 with Med15. The conditions noted are these: specificity.

In test [4] the target is GACKIX domain of CBP/p300 (Mus musculus, UniProt P45481). The test can be described thus: Ligand-detected 1D 1H-NMR binding to GACKIX with MLL and KID peptide competition. The conditions noted are these: sekikaic acid 15 μM, GACKIX 5 μM, MLL and pKID peptide 15 μM each. The gist of the method:
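Aromatic 1H resonances of the test compound (15 μM) were recorded alone and after adding GACKIX (5 μM). MLL and pKID peptides (15 μM each) were then added singly or together. Resonance positions were compared with the unbound-state spectrum to judge reversal of binding.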

Structures are written as SMILES. Read-outs that look alike come from different tables or passages of the source.

MLL-GACKIX complex (GACKIX domain of CBP/p300), sequence (P45481 586-665 limits assumed, one chain of several): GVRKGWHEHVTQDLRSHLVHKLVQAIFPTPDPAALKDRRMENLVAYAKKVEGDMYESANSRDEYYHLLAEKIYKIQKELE
Fl-KID-GACKIX complex (GACKIX domain of CBP/p300), sequence (P45481 586-665 limits assumed, one chain of several): as above
GACKIX domain of CBP/p300, sequence (P45481 586-665 limits assumed): as the sequence (P45481 586-665 limits assumed, one chain of several) above

With `CCCCCc1c2c(cc(O)c1C(=O)O)OC(=O)c1c(cc(OC)cc1C(=O)CCCC)O2` [lobaric acid], the IC50 in test [1] is 25 µM; in test [3], 17 µM. The “Effect on expression of c-Jun-driven gene Cyclin D1 in cells” value (“Effect on expression” for short) in test [2] is recorded as “dose dependent down regulation”.

Take `CCCc1cc(OC)cc(O)c1C(=O)Oc1c(OC)cc(CCC)c(C(=O)O)c1O` [sekikaic acid]: the “Inhibition of VP2-Med15(107-357) (in words)” value at VP2-Med15(107-357) is given as “did not significantly inhibit”. For the same compound, in test [4], the “Reversibility of binding to GACKIX” value was “reversible”. Besides, in test [2], the “Effect on expression” value is “dose dependent down regulation”. In addition, in test [3] (read-out: IC50, inhibition of the MLL-GACKIX complex, FP, fluorescein-tagged MLL), the IC50 came out at 34 µM.

On to `Cc1cc(OC(=O)c2c(C)cc(O)cc2O)cc(O)c1C(=O)O` [lecanoric acid, reference compound], for which the “Inhibition of Fl-KID binding to GACKIX (in words)” value in test [1] (competitive FP binding assay) is on record as “unable to significantly inhibit”. For the same compound, the “Effect on expression” value in test [2] was “no effect”. Further, in test [3] (competitive FP binding assay), the “Inhibition of Fl-MLL binding to GACKIX (in words)” value is reported as “unable to significantly inhibit”.

Usually IC50 stands for the midpoint of a concentration-inhibition curve.

The record behind these values is publication PMC3711073 (Angewandte Chemie (International ed. in English), 2012).
